Redox H2O2 prof = compounds producing H2O2 with reducing agent – biochemical, NIH compound library profiling, artefact control for MLSCN library redox annotation, primary screen; DTT-dependent redox cycling H2O2, phenol red/HRP absorbance; 100% = 100 µM peroxide control, 0% = buffer; activation, % at 10 µM; actives 0.03% (n = 200,000); AID 878;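 active means activation of at least 50% relative to the plate's high and low controls in the primary single-dose screen; inactive means activation below 50%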;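 further: compound incubated with DTT at 0.8 mM final as the reducing agent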
Dynein transport = dynein cargo transport inhibition. 3617.4 mouse cells, GR-EGFP nuclear translocation imaging; test concentration mostly 20 µM; stimulated with dexamethasone, 1 µM; hits give low values. z-score, hits read low. actives 0.47% (n = 220,000);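 active means plate z-score of nuclear minus cytoplasmic receptor signal below a set negative limit, without overly bright fluorescence or cell loss, cut at about -3.5 in these data, passing the limit was not always enough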;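 further: z-score of nuclear minus cytoplasmic ring GR-EGFP intensity difference per well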
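Schedule: 48 h induction, then 1 h compound, then 30 min agonist, 37 °C. Buffer or medium: tetracycline-free induction medium containing charcoal-stripped FBS. Reagent: 1.0 µM final dexamethasone stimulus. Evaluation: nuclear versus cytoplasmic GR-EGFP signal, averaged per well. Signal: high-content fluorescence imaging after fixation.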
ROMK primary = modulates human ROMK potassium channel activity; P48048; Tet-inducible ROMK, thallium flux fluorescence; actives lie on both sides; B-score at 10 µM; actives 2% (n = 130,000); AID 1918;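 active means signal ratio slope over the read window, or its plate-corrected B-score, at least 3 SD from the plate mean, either direction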;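 further: B-score of the F/F0 ratio slope over 7 to 12 s after thallium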
Target sequence (P48048 whole entry, looked up): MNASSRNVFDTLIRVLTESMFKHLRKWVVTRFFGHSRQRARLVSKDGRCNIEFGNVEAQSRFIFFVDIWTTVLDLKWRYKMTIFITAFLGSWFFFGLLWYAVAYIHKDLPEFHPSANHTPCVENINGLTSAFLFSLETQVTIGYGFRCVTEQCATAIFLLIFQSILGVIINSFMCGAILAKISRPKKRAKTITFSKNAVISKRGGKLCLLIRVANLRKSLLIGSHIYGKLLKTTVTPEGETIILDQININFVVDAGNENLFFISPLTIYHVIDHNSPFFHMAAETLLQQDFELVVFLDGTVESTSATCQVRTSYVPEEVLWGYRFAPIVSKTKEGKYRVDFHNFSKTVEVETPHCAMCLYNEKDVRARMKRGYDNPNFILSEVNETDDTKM
Autophagy HCS = modulators of autophagy; MEF GFP-LC3 puncta imaging; test concentration mostly 10 µM; calls only at 10 µM (by protocol); actives 0.98% (n = 190,000);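 active means percentage of spot-positive cells more than 3 SD above its plate mean, without a fluorescence outlier flag or 80% toxicity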
Cl transport mod = modulates chloride dependent transport by human KCC2 | KCC2 cells, thallium flux FluoZin-2 fluorescence | B-score of Tl+ flux slope (higher = more flux/activation; lower = inhibition) at 10 µM | actives 2.2% (n = 190,000);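 active means thallium flux slope and its plate-corrected score both differing from the plate sample mean at a set confidence after two filtering rounds, in either direction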;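 further: slope of fluorescence scaled to starting intensity during 10 to 20 s after thallium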
DTT redox conf = generates H2O2 by DTT-dependent redox cycling, confirmed in dose response | shares compounds with Redox H2O2 prof | EC50, µM | phenol red-HRP absorbance | actives 40% (n = 60) | AID 1234;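 active means EC50 under a set limit for hydrogen peroxide production with the reducing agent DTT present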
Hits are given with their value; . = inactive; / = no result given; + = active, no number. The list is not random: actives were taken first. Their share in the collection is about 4.1%.

SMILES	Redox H2O2 prof	Dynein transport	ROMK primary	Autophagy HCS	Cl transport mod	others
CCC1CCCCN1CCCNC(=O)c1cc2c(=O)[nH]c3ccccc3c2n1C (stereo unspecified)	.	.	.	.	.
S=c1[nH]nc(Cc2noc3ccccc23)n1-c1ccccc1	.	.	.	.	.
O=C(CCn1c2c(c3ccccc31)CCCC2)NNC(=O)c1ccc(Cl)c([N+](=O)[O-])c1	.	.	.	.	.
CC1CCc2cccc3c2N1c1cc(C#N)c(C#N)cc1O3 (stereo unspecified)	.	.	.	+	/
CC(C)(C)c1nc2c(Br)cc(Br)cc2c(=O)o1	.	.	.	.	.
O=C(NC(=S)Nc1ccccn1)c1ccco1	.	.	/	.	10
O=C1CC(=O)C(n2cncn2)C(c2c(F)cccc2Cl)C1 (stereo unspecified)	.	.	/	.	/
COc1ccc(Cc2nnc(NC(=O)CSc3ccc(Cl)cc3)s2)cc1OC	.	.	/	.	.
CCOc1ccc(NC(=S)Nc2ccc3nsnc3c2)cc1	127	.	.	.	.	DTT redox conf=.
Oc1ccc(-c2onc(C(F)(F)F)c2-c2cscn2)c(O)c1	430	.	/	.	.	DTT redox conf=.
Cn1nc(-c2ccc(Cl)cc2)nc2c(=O)n(C)c(=O)nc1-2	170	.	/	.	.	DTT redox conf=0.89
CSC1=NC2(CC(c3ccccc3)Oc3cc(O)ccc32)CC(C)(C)N1 (stereo unspecified)	.	.	-4	.	.
CCC1=NN(C(=O)c2cccc(Br)c2)C(O)(c2ccc(Br)cc2)C1 (stereo unspecified)	.	.	/	.	6.5
C/C(=N\NC(=O)c1ccccc1)c1ccccc1Br	.	.	.	.	.
O=C(NN=C1CCCC1)c1n[nH]c2c1CCC2	.	.	.	.	.
Cc1cc(C)c2oc(-c3ccc(Cl)c(NC(=O)c4ccc(C#N)cc4F)c3)nc2c1	.	.	/	+	.
CCOC(=O)N1CCN(C(=O)CSc2nnc(-c3ccc(C(C)(C)C)cc3)o2)CC1	.	.	/	+	.
O=C(Oc1ccc(Br)cc1C(=O)/C=C/c1ccccc1F)c1ccco1	.	-5.8	/	.	.
CCOC(=O)C1=C(c2ccccc2)O/C(=C(/C#N)C(F)(F)F)S1	.	.	.	+	.
COc1ccccc1/C=C/C(=O)c1c2c(c(C)[nH]c1=O)CCCC2	.	.	.	+	.
O=C(COc1cccc2cccnc12)N/N=C/c1ccccc1O	/	.	/	/	.
CCC(C)N(CC(=O)Nc1cccc(C)c1C)C(=O)CCl (stereo unspecified)	.	.	.	+	.
Cn1c[n+](C)cc1-c1ccc(/C(N)=N/O)cc1	.	.	.	.	.
CCN1C(=O)N/C(=C/c2ccc(C)o2)C1=O	.	.	.	.	.
C/C(=N/Nc1ccc(C(=O)O)cc1)c1ccc(O)c(O)c1O	105	.	.	.	.	DTT redox conf=.
SMILES	Redox H2O2 prof	Dynein transport	ROMK primary	Autophagy HCS	Cl transport mod	others
CCc1ccc(C(=O)/C=C/c2ccc([N+](=O)[O-])o2)cc1	.	.	.	+	/
COc1cccc2sc(NNC(=O)C3=COCCO3)nc12	.	.	.	.	.
COc1ccc(C)cc1N1C(=N)/C(=C2/Nc3ccccc3S2)C(c2ccccc2)C1=O (stereo unspecified)	.	-3.6	.	.	.
O=C1C(=O)c2ccc(-c3ccccc3)cc2-c2ccccc21	315	.	.	+	.	DTT redox conf=0.91
CSc1cccc(NC(=O)N2CCCC(CNS(=O)(=O)Cc3ccccc3)C2)c1 (stereo unspecified)	.	.	.	.	.
CCS(=O)(=O)c1nn2c(N)c(/C=C3/C=CC(=O)C(OC)=C3)c(=O)nc2s1	.	.	.	.	.
CCOC(=O)C1=NN(C(=O)COc2ccccc2)C(O)(c2ccc(Br)cc2)C1 (stereo unspecified)	.	.	.	.	/
CCOC(=O)C1CCN(C(=O)COc2ccc([N+](=O)[O-])cc2)CC1	.	.	.	.	.
Cn1c(=O)[nH]c(=O)c2c1nc(NC1CCCCC1)n2CCO	/	.	/	/	.
CC(=O)N(/N=C1\Sc2ccccc2C1=O)c1ccccc1C	381	.	/	.	.	DTT redox conf=19
CC1(C)CC2CC(C)(CN2C(=S)NC(=O)c2ccccc2Cl)C1 (stereo unspecified)	.	.	/	.	55
Cc1ccc(NC(=S)N(CCCN2CCN(C)CC2)Cc2cccs2)cc1	.	.	.	.	.
CCOc1ccc(/C(O)=C2/C(=O)C(=O)N(c3ncccn3)C2c2ccccc2)cc1 (stereo unspecified)	.	.	.	.	.
CCN(CC)c1ccc(/C=N/N=C(c2ccccc2)c2ccccc2)c(O)c1	.	.	.	+	.
COc1ccc(CC(=O)NCc2n[nH]c(=S)n2-c2cccc(Cl)c2)cc1	.	.	.	.	.
CC(=O)C(C(C)=O)C1(O)C(=O)c2ccccc2C1=O	88	.	.	.	.	DTT redox conf=.
Cn1c(=O)[nH]c(=O)c2c1ncn2CCN1CCOCC1	.	.	/	.	.
CCN(CC)CCN1C(=O)C(O)=C(C(=O)c2ccc(C)o2)C1c1ccccn1 (stereo unspecified)	.	.	.	+	.
CC(NC(=O)COC(=O)c1ccc([N+](=O)[O-])s1)c1ccccc1 (stereo unspecified)	114	.	/	.	.	DTT redox conf=.
Cc1cc(C)n(C(=O)c2cc(F)c(F)cc2C)n1	.	.	.	.	.
CNc1nc(N)nc(-c2cc(Cl)ccc2OC)n1	.	.	.	.	.
Cn1cccc1/C=C1\SC(=Nc2ccccc2)NC1=O	/	.	/	/	.
CCOC(=O)N1CCN(/C=C(\C#N)c2nc3ccccc3s2)CC1	.	.	.	+	/
CCCSc1nc(C)nc2c1c(=O)n(C)c(=O)n2C	.	.	/	+	/
O=C(NN=C1CCCC1)c1n[nH]c2c1CCCC2	68	.	.	.	.	DTT redox conf=.
SMILES	Redox H2O2 prof	Dynein transport	ROMK primary	Autophagy HCS	Cl transport mod	others
CC1(C)CC(=O)C=C(N2CCNCC2)C1	73	.	/	.	.	DTT redox conf=.
COc1ccc(N2CCN(/C(=N\S(=O)(=O)c3ccccc3)Nc3nc(C)cc(C)n3)CC2)cc1	.	.	/	+	.
O=C1C=C(NCCN2CCOCC2)C(=O)c2cnccc21	176	.	.	.	.	DTT redox conf=.
Cc1ccccc1SCCNC(=O)CCc1ccccc1	.	.	.	.	.
N#CC1=C(N)N=C(SCc2cccc3ccccc23)C(C(N)=O)C12CCCCC2 (stereo unspecified)	.	.	.	.	.
CCNC(=S)N/N=C(\C)c1ccc(N2CCOCC2)cc1	.	.	.	+	.
Oc1c(Br)cc2oc3c(c2c1CNCc1ccccc1)CCCC3	.	.	2.9	.	.

Bioassay records (PubChem BioAssay)
